M18AAP inhibitor = PfM18AAP inhibitors, malaria aminopeptidase, primary screen, biochemical, QFRET, recombinant enzyme; M18 aspartyl aminopeptidase (Plasmodium falciparum 3D7); inhibition, % at 7.35 µM; H-Glu-NHMec fluorogenic cleavage; 1.2% of 290,000 active; AID 1822, 2009;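 active means inhibition above the campaign mean inhibition over all tested compounds plus 3 SD, cut at about 28% in these data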;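 further: 0% = plate median of test compound wells and 100% = 2 mM ZnCl2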
SENP1 inh = human SENP1 catalytic domain inhibitors, primary screen, biochemical, FRET, uHTS | Sentrin-specific protease 1 (Homo sapiens), Q9P0U3 | recombinant SENP1 catalytic domain, CyPet-SUMO1-YPet FRET cleavage | inhibition, % at 10 µM | 0.21% of 360,000 active | AID 624204, 2012;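 active means inhibition at least 30% at 10 µM, raw YFP signal under a set limit, fluorescence ratio 0.5 to 1.5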;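 further: 0% = enzyme with DMSO and 100% = no enzyme wells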
Target sequence (Q9P0U3 419-644 limits assumed): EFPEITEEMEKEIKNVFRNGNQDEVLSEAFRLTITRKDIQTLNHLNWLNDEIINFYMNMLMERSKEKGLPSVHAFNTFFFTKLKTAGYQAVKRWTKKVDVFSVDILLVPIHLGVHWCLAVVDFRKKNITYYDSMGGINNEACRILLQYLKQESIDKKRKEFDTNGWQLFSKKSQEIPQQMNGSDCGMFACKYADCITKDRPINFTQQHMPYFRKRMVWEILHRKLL
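Test system: recombinant human SENP1 catalytic domain, His6-tagged / Medium: pH 8 Tris buffer with EDTA, NaCl, BME, BSA, NP40, catalase / Also added: SUMO1 FRET substrate flanked by Cypet and Ypet, 25 nM / Times: 50 min reaction at room temperature / Signal: FRET, CFP and YFP emission / Control set: no-enzyme low control and enzyme-plus-DMSO high control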
AHR act = AHR activators, primary screen, cell-based, luminescence, luciferase reporter, human; AHR-responsive luciferase reporter cells; Aryl hydrocarbon receptor (Homo sapiens), P35869; 2.5% of 320,000 active; activation, % at 5 µM; in the data active means activation above about 47%;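 further: 0% = vehicle wells and 100% = reference agonist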
HDAC3 inh = HDAC3 deacetylase inhibitors, primary screen, biochemical, fluorescence, cell-free homogeneous; inhibition, % at 8.3 µM; recombinant HDAC3, fluorogenic peptide/trypsin coupled; Histone deacetylase 3 (Homo sapiens), O15379; AID 2718, 2010; 0.15% of 320,000 active; in the data active means inhibition above about 26%, passing the limit was not always enough
Fh CTSL1 inh = Fasciola hepatica cathepsin L1 inhibitors, primary screen, counter-screen for PFM18AAP inhibitor project, biochemical, QFRET, fluorogenic peptide substrate; recombinant F. hepatica cathepsin L1, Z-Leu-Arg-MCA fluorescence; inhibition, % at 5.96 µM; 0.49% of 300,000 active; AID 1906, 2009;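 active means inhibition above the mean of all tested compounds plus 3 SD, set per screening campaign, cut at about 17% in these data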;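 further: 0% = plate median of test compound wells and 100% = 1 µM Z-Phe-Ala-diazomethylketone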
GAA850 FXN act = FXN promoter activators, primary screen, cell-based, luciferase luminescence, HEK293 lucGAA850; AID 540364, 2011; HEK293 lucGAA850 FXN promoter luciferase reporter, 24 h; percent of 10 µM SAHA response; activation, % at 6 µM; 0.56% of 360,000 active;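 active means activation above the average of all compounds screened plus 3 SD, cutoff fixed separately per campaign, cut at about 7.5% in these data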;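 further: 0% = DMSO wells and 100% = 10 µM SAHA wells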
* marks the source's active call; other numbers are inactive results; nt = no result shown. Shown are actives, neighbours in structure and some others; about 4.2% of the full set was active somewhere.

SMILES	M18AAP inhibitor	SENP1 inh	AHR act	HDAC3 inh	Fh CTSL1 inh	GAA850 FXN act
O=C(COC(=O)c1cc(Br)ccc1O)NC12CC3CC(CC(C3)C1)C2	nt	2	0	0	nt	0
O=C(Nc1ccc2c(c1)OCO2)N1CCCC1	3	0	70*	2	-8	1
Cc1ccc(Nc2nc(-c3ccncc3)cs2)cc1	-12	0	nt	nt	nt	4
CC1(C)CC(Cc2ccc(C(=O)c3ccccc3)cc2)N(C(=O)OC(C)(C)C)N1 (centres undefined)	nt	2	nt	nt	nt	-2
CN(C)c1ccc(N/C=C/C(=O)c2ccc(F)cc2)cc1	28	67*	9	-2	-2	4
O=C(Nn1c(-c2ccc(Br)cc2)nc2ccccc2c1=O)c1ccc([N+](=O)[O-])cc1	0	3	62*	-1	0	3
Cc1ccccc1NC(=O)c1ccc(-n2cncn2)nc1	3	2	121*	-7	2	-3
COc1ccc(C(=O)OCC(=O)Nc2cccc(S(=O)(=O)NC3=NCCCCC3)c2)cc1[N+](=O)[O-]	nt	0	nt	nt	nt	0
CCOC(=O)c1oc2cc(O)ccc2c(=O)c1-c1ccccc1OC	4	5	0	2	-3	-3
COC(=O)N/N=C\c1ccc(OC/C=C/c2ccccc2)c(OC)c1	5	2	51*	-4	5	1
CC(C)[C@H](NC(=O)OC(C)(C)C)c1nnc(S(=O)(=O)Cc2c(F)cccc2Cl)o1	nt	3	8	8	41*	-19
COc1ccccc1NC(=O)c1ccc2c(c1)N(CC#N)C(=O)C(C)(C)O2	-8	0	62*	-4	1	1
O=C(NCCSCc1ccc(Cl)cc1)c1cccs1	-4	0	-3	2	0	-1
Cc1c(C(=O)Nc2nc3ccccc3[nH]2)oc2ccccc12	-5	-11	68*	5	-1	3
CC(C)OC(=O)c1cccnc1SCc1cc(=O)n2ccccc2n1	3	1	55*	-11	8	2
COc1ccccc1NC(=O)/C=C1\NC(=O)CS1	6	0	22	8	-2	0
Cc1ccc(C(CCN(Cc2ccccc2)C(=O)c2ccco2)c2ccco2)cc1 (centres undefined)	0	-14	-2	-1	4	1
Cc1ccc2nc(SCC(=O)NCc3ccc(F)cc3)[nH]c2c1	0	0	47	-2	0	0
CCCCc1c(O)nc(SCC(=O)O)[nH]c1=O	7	-1	0	3	-5	-1
O=C(Nc1ccccc1Cl)c1csc(-c2cccnc2)n1	-3	0	48*	-1	-4	4
O=C(CN1CCN(c2ccccc2F)CC1)NC(=O)NC1CCCCC1	nt	1	0	2	nt	1
COc1ccc(-c2oc3ccc(N4CCOCC4)cc3c2C#CC2(O)CCCCC2)cc1	nt	-13	69*	1	-6	4
Cc1cc(C)n(-c2nc3ccccc3c(=O)n2OCc2ccc(Cl)cc2)n1	2	1	49*	12	-1	-2
COc1cc(C#Cc2c(-c3cncn3C)n(C)c3ccc(-c4cnc(N5CCOCC5)nc4)cc23)cc(OC)c1	nt	-1	18	-13	nt	5
COc1ccc(C(=O)n2cnc3ccccc32)cc1	-3	9	6	33*	-6	2
SMILES	M18AAP inhibitor	SENP1 inh	AHR act	HDAC3 inh	Fh CTSL1 inh	GAA850 FXN act
C[C@](N)(Cc1ccc(O)c(O)c1)C(=O)O	65*	-5	nt	nt	nt	0
O=C(CCl)N1CCN(S(=O)(=O)c2ccc3ccccc3c2)CC1	2	1	-1	5	19*	-8
COc1ccccc1-c1cc(-c2ccc(O)cc2)nc(N)c1C#N	12	-31	62*	-23	3	0
COc1ccc(CCC(=O)NNC(=O)Nc2ccc(OC)c(OC)c2)cc1	-1	1	15	1	-1	1
Cn1c(=O)c(-c2cc(=O)[nH][nH]2)c(O)c2ccccc21	17	-5	51*	-4	0	1
CC1CCCN(C2=C(Cl)C(=O)N(c3cccc(Cl)c3)C2=O)C1 (centres undefined)	8	-36	1	-3	3	0
CC1(c2ccccc2)NC(=O)N(CC(=O)Nc2ccccc2N2CCCC2)C1=O (centres undefined)	nt	0	13	6	18*	3
CC1CN(C(=O)Nc2ccc3c(c2)OCO3)CC(C)O1 (centres undefined)	13	0	52*	2	-5	-1
CCOc1cc(/C=C2/SC(=S)NC2=O)ccc1OC(=O)c1ccco1	-5	75*	5	16	0	-1
O=C1CSC(c2cccc([N+](=O)[O-])c2)N1Cc1ccccc1 (centres undefined)	-12	0	nt	0	nt	1
CC(=O)N1CCCc2cc(S(=O)(=O)CCC(=O)Nc3cccc(C)c3C)ccc21	0	0	4	-2	0	0
O=S(=O)(N/N=C/c1ccc(OC2CSC2)cc1)c1ccccc1	11	2	12	nt	-7	2
Cc1cccc(Nc2nc(-c3ccncc3)cs2)c1	8	-2	54*	-5	2	7
COc1ccc(-c2nc3cccc(C)n3c2NCc2ccco2)cc1OC	4	-33	57*	-3	0	1
CC(C)C/C=C1\CCc2c([nH]c3ccccc23)C1=O	1	-3	64*	0	-5	2
NC(=O)c1ccc(N=C2C(=O)Nc3ccc([N+](=O)[O-])cc32)cc1	6	4	3	6	109*	1
Cc1cccc(NC(=O)Nc2ccncc2)c1	1	2	53*	-3	0	2
Nc1nc(SCc2ccccc2Cl)c2ncn(C3OC(CO)C(O)C3O)c2n1 (centres undefined)	nt	1	nt	nt	nt	0
COc1ccc(NC(=O)c2oc3ccccc3c2NC(=O)c2ccco2)cc1	-4	3	69*	-5	1	-4
COc1ccc(C(CNC(=O)c2oc3c(Cl)cccc3c2C)N2CCCC2)cc1 (centres undefined)	nt	-3	50*	2	2	1
Cc1ccccc1N=Nc1c(C)[nH]n(-c2ccccc2)c1=O	1	nt	nt	nt	nt	nt
CC(C)c1ccc(NC(=O)CN2C(=O)NC3(CCCCCCC3)C2=O)cc1	nt	0	1	-1	nt	0
